No end group written: not given here.
Test system: ARPE-19 cells
Experiment: Cellular uptake of FITC-labelled peptides, confocal microscopy
Format: in vitro ADME, human
Settings: 1 h, 37 °C, confocal microscopy (Fig. 2)
Summary of the method: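 ARPE-19 cells (DMEM/F-12 GlutaMAX, 10% FBS, 1% AA) were seeded at 2 × 10^5 cells/ml in chamber slides and grown two nights. FITC-labelled peptides were applied for 1 h at 37 °C, 5% CO2, in culture medium or in hypoxic HAIR solution (K-gluconate/Na-gluconate/NMDG-based, bicarbonate). Cells were then PBS-washed, fixed in 4% formaldehyde, DAPI-counterstained and imaged by confocal microscopy.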

- cellular uptake in hypoxic ARPE-19 cells (HAIR solution (hypoxia), FITC-labelled Gap19 100 μM or XG19 5 μM): undetectable
- cellular uptake in normal ARPE-19 cells (normal culture medium, FITC-labelled Gap19 100 μM): undetectable
Sequence: KQIEIKKFK [Gap19]

Reference: article PMC7223318 (Drug Delivery and Translational Research, 2020)
